Assay results: ChEMBL document CHEMBL1143828, “A new Aspergillus fumigatus resistance mechanism conferring in vitro cross-resistance to azole antifungals involves a combination of cyp51A alterations” (2007)
Values after ≈ are worked out from the molar mass of the structure shown.

Tests used:
Assay type in all cases: functional
Aspergillus fumigatus [1] = assay: Antifungal activity against azole-resistant Aspergillus fumigatus V13/03-CM3272 isolate from patient with X-linked chronic granulomatous disease by broth microdilution susceptibility test
Procedure, shortened: (§1)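 Broth microdilution per CLSI M38-A with modifications; agents tested: itraconazole, voriconazole, ravuconazole, posaconazole, amphotericin B. Clinical isolates stored as conidia in sterile distilled water, grown at 37°C on potato dextrose agar. Each strain tested at least three times on different days. Quality controls: A. flavus ATCC 204304 and A. fumigatus ATCC 204305.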

Aspergillus fumigatus [2] = assay: Antifungal activity against azole-resistant Aspergillus fumigatus V41/26-CM3820 isolate from patient with pulmonary fibrosis by broth microdilution susceptibility test; procedure, shortened: as §1
Aspergillus fumigatus [3] = assay: Antifungal activity against azole-resistant Aspergillus fumigatus V49/77-CM4050 isolate from patient with acute myeloid leukemia by broth microdilution susceptibility test; procedure, shortened: as §1
Aspergillus fumigatus [4] = assay: Antifungal activity against azole-resistant Aspergillus fumigatus V13/02-CM3271 isolate from patient with X-linked chronic granulomatous disease by broth microdilution susceptibility test; procedure, shortened: as §1
Aspergillus fumigatus [5] = assay: Antifungal activity against azole-resistant Aspergillus fumigatus V28/78-CM3275 isolate from patient with acute myeloid leukemia by broth microdilution susceptibility test; procedure, shortened: as §1
Aspergillus fumigatus [6] = assay: Antifungal activity against azole-resistant Aspergillus fumigatus V45/07-CM3819 isolate from patient with chronic granulomatous disease by broth microdilution susceptibility test; procedure, shortened: as §1
Aspergillus fumigatus [7] = assay: Antifungal activity against azole-resistant Aspergillus fumigatus V34/76-CM3277 isolate from patient with hyper-immunoglobulin E syndrome by broth microdilution susceptibility test; procedure, shortened: as §1
Aspergillus fumigatus [8] = assay: Antifungal activity against azole-resistant Aspergillus fumigatus V34/75-CM3276 isolate from patient with hyper-immunoglobulin E syndrome by broth microdilution susceptibility test; procedure, shortened: as §1
Aspergillus fumigatus [9] = assay: Antifungal activity against azole-resistant Aspergillus fumigatus V27/28-CM3273 isolate from patient by broth microdilution susceptibility test; procedure, shortened: as §1
Aspergillus fumigatus [10] = assay: Antifungal activity against azole-resistant Aspergillus fumigatus M03/669-CM2627 isolate from patient by broth microdilution susceptibility test; procedure, shortened: as §1
Aspergillus fumigatus [11] = assay: Antifungal activity against azole-resistant Aspergillus fumigatus V34/78-CM3279 isolate from patient with hyper-immunoglobulin E syndrome by broth microdilution susceptibility test; procedure, shortened: as §1
Aspergillus fumigatus [12] = assay: Antifungal activity against azole-resistant Aspergillus fumigatus V48/27-CM3936 isolate from patient with acute myeloid leukemia by broth microdilution susceptibility test; procedure, shortened: as §1
Aspergillus fumigatus [13] = assay: Antifungal activity against azole-resistant Aspergillus fumigatus V49/09-CM4023 isolate from patient with chronic obstructive pulmonary disease by broth microdilution susceptibility test; procedure, shortened: as §1
Aspergillus fumigatus [14] = assay: Antifungal activity against azole-resistant Aspergillus fumigatus V34/77-CM3278 isolate from patient with hyper-immunoglobulin E syndrome by broth microdilution susceptibility test; procedure, shortened: as §1

Row | Structure (SMILES) | MIC (Aspergillus fumigatus [1]) [mg/L] | MIC (Aspergillus fumigatus [2]) [mg/L] | MIC (Aspergillus fumigatus [3]) [mg/L] | MIC (Aspergillus fumigatus [4]) [mg/L] | MIC (Aspergillus fumigatus [5]) [mg/L] | MIC (Aspergillus fumigatus [6]) [mg/L] | MIC (Aspergillus fumigatus [7]) [mg/L] | MIC (Aspergillus fumigatus [8]) [mg/L] | MIC (Aspergillus fumigatus [9]) [mg/L] | MIC (Aspergillus fumigatus [10]) [mg/L] | MIC (Aspergillus fumigatus [11]) [mg/L] | MIC (Aspergillus fumigatus [12]) [mg/L] | MIC (Aspergillus fumigatus [13]) [mg/L] | MIC (Aspergillus fumigatus [14]) [mg/L]
1 | C[C@@H](c1nc(-c2ccc(C#N)cc2)cs1)[C@](O)(Cn1cncn1)c1ccc(F)cc1F [RAVUCONAZOLE] | > 8 | 4 (≈ 9.14 µM) | 4 (≈ 9.14 µM) | > 8 | 8 (≈ 18.3 µM) | 8 (≈ 18.3 µM) | 4 (≈ 9.14 µM) | 4 (≈ 9.14 µM) | 4 (≈ 9.14 µM) | 4 (≈ 9.14 µM) | 4 (≈ 9.14 µM) | 8 (≈ 18.3 µM) | 8 (≈ 18.3 µM) | 4 (≈ 9.14 µM)
2 | C[C@@H]1[C@H](O)[C@@H](C)/C=C/C=C/C=C/C=C/C=C/C=C/C=C/[C@H](O[C@@H]2O[C@H](C)[C@@H](O)[C@H](N)[C@@H]2O)C[C@@H]2O[C@](O)(C[C@@H](O)C[C@@H](O)[C@H](O)CC[C@@H](O)C[C@@H](O)CC(=O)O[C@H]1C)C[C@H](O)[C@H]2C(=O)O [AMPHOTERICIN B] | 0.25 (≈ 0.271 µM) | 0.25 (≈ 0.271 µM) | 0.25 (≈ 0.271 µM) | 0.25 (≈ 0.271 µM) | 0.25 (≈ 0.271 µM) | 0.25 (≈ 0.271 µM) | 0.25 (≈ 0.271 µM) | 0.25 (≈ 0.271 µM) | 0.25 (≈ 0.271 µM) | 0.25 (≈ 0.271 µM) | 0.25 (≈ 0.271 µM) | 0.25 (≈ 0.271 µM) | 0.25 (≈ 0.271 µM) | 0.25 (≈ 0.271 µM)
3 | CC[C@@H]([C@H](C)O)n1ncn(-c2ccc(N3CCN(c4ccc(OC[C@@H]5CO[C@@](Cn6cncn6)(c6ccc(F)cc6F)C5)cc4)CC3)cc2)c1=O [POSACONAZOLE] | 1 (≈ 1.43 µM) | 0.5 (≈ 0.713 µM) | 1 (≈ 1.43 µM) | 1 (≈ 1.43 µM) | 0.5 (≈ 0.713 µM) | 1 (≈ 1.43 µM) | 0.5 (≈ 0.713 µM) | 0.5 (≈ 0.713 µM) | 1 (≈ 1.43 µM) | 0.5 (≈ 0.713 µM) | 0.5 (≈ 0.713 µM) | 4 (≈ 5.71 µM) | 4 (≈ 5.71 µM) | 0.5 (≈ 0.713 µM)
4 | CCC(C)n1ncn(-c2ccc(N3CCN(c4ccc(OCC5COC(Cn6cncn6)(c6ccc(Cl)cc6Cl)O5)cc4)CC3)cc2)c1=O (stereo not given) [ITRACONAZOLE] | > 8 | > 8 | > 8 | > 8 | > 8 | > 8 | > 8 | > 8 | > 8 | > 8 | > 8 | > 8 | > 8 | > 8
5 | C[C@@H](c1ncncc1F)[C@](O)(Cn1cncn1)c1ccc(F)cc1F [VORICONAZOLE] | 2 (≈ 5.73 µM) | 4 (≈ 11.5 µM) | 4 (≈ 11.5 µM) | 2 (≈ 5.73 µM) | 4 (≈ 11.5 µM) | > 8 | 2 (≈ 5.73 µM) | 4 (≈ 11.5 µM) | 4 (≈ 11.5 µM) | 4 (≈ 11.5 µM) | 2 (≈ 5.73 µM) | 4 (≈ 11.5 µM) | 4 (≈ 11.5 µM) | 2 (≈ 5.73 µM)
